Measured values published in ChEMBL document CHEMBL3407486, “Additivity or cooperativity: which model can predict the influence of simultaneous incorporation of two or more functionalities in a ligand molecule?” (Eur J Med Chem, 2015).

Molecular target: T1, Thermolysin (Bacillus thermoproteolyticus, UniProt P00800)
T1 sequence (P00800 whole entry): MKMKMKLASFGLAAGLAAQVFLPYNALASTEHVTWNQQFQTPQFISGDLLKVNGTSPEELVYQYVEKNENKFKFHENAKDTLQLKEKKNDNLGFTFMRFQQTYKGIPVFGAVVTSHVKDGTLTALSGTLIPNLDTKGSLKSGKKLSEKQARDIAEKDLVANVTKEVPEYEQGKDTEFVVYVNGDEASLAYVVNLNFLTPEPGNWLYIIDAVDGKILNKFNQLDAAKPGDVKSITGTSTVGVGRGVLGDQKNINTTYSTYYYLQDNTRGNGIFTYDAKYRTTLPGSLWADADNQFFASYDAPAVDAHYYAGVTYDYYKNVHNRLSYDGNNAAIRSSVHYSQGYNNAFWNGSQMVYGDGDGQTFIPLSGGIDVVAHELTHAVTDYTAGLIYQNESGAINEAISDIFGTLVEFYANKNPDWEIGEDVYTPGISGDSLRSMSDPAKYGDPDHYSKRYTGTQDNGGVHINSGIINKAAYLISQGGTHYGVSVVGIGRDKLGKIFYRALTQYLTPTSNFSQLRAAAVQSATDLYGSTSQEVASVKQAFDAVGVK
Assay: Inhibition of Bacillus thermoproteolyticus TLN using 2-furanacryloyl-Gly-Leu-NH2 substrate by biochemical assay
Procedure, shortened: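 Read photometrically at 345 nm, 25.0 ± 0.2 °C, in 0.05 M Tris with 0.02 M CaCl2, 2.5 M NaBr, 1.25% DMF, pH 7.3. Final enzyme ~8 nM (stock quantified by A280). Inhibitor spanned 0.5Ki–10Ki. IC50 from υ0/υi vs [I] plots (Ki above 30 nM) or Henderson plots (below). Ki via Cheng-Prusoff (Km 3.9 ± 0.6 mM), averaged over at least three determinations.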

CC(C)CCNC(=O)[C@H](CC(C)C)NP(=O)(O)CNC(=O)OCc1ccccc1
Ki: 69 nM

CC(C)C[C@H](NP(=O)(O)CNC(=O)OCc1ccccc1)C(=O)NCC(C)(C)C
Ki: 100 nM

CCCCCNC(=O)[C@H](CC(C)C)NP(=O)(O)CNC(=O)OCc1ccccc1
Ki: 59 nM

CCC(C)CNC(=O)[C@H](CC(C)C)NP(=O)(O)CNC(=O)OCc1ccccc1 (some centres undefined)
Ki: 26 nM

C[C@H](NP(=O)(O)CNC(=O)OCc1ccccc1)C(=O)NCCc1ccccc1
Ki: 45200 nM

CNC(=O)[C@H](C)NP(=O)(O)CNC(=O)OCc1ccccc1
Ki: 185000 nM

CCCCNC(=O)[C@H](CC(C)C)NP(=O)(O)CNC(=O)OCc1ccccc1
Ki: 67 nM

CCC[C@H](NC(=O)[C@H](CC(C)C)NP(=O)(O)CNC(=O)OCc1ccccc1)C(=O)O
Ki: 5.5 nM

CC(C)C[C@H](NP(=O)(O)CNC(=O)OCc1ccccc1)C(=O)NCCC(C)(C)C
Ki: 43 nM

CCC[C@H](NP(=O)(O)CNC(=O)OCc1ccccc1)C(=O)NCCC(C)C
Ki: 219 nM

CC[C@H](NP(=O)(O)CNC(=O)OCc1ccccc1)C(=O)N[C@@H](CC(C)C)C(=O)O
Ki: 596 nM

CC(C)C[C@H](NC(=O)[C@H](C)NP(=O)(O)CNC(=O)OCc1ccccc1)C(=O)O
Ki: 5920 nM

CCCC[C@H](NC(=O)[C@H](CC(C)C)NP(=O)(O)CNC(=O)OCc1ccccc1)C(=O)O
Ki: 5.3 nM

CC(C)CCNC(=O)[C@H](C)NP(=O)(O)CNC(=O)OCc1ccccc1
Ki: 19500 nM

CCC(C)[C@H](NC(=O)[C@H](CC(C)C)NP(=O)(O)CNC(=O)OCc1ccccc1)C(=O)O (some centres undefined)
Ki: 12 nM

CC[C@H](NC(=O)[C@H](C)NP(=O)(O)CNC(=O)OCc1ccccc1)C(=O)O
Ki: 1370 nM

C[C@H](NC(=O)[C@H](C)NP(=O)(O)CNC(=O)OCc1ccccc1)C(=O)O
Ki: 7200 nM

CC(C)C[C@H](NP(=O)(O)CNC(=O)OCc1ccccc1)C(=O)N[C@H](C(=O)O)C(C)C
Ki: 5.8 nM

CC[C@H](NP(=O)(O)CNC(=O)OCc1ccccc1)C(=O)NCCC(C)C
Ki: 1970 nM

C[C@H](NP(=O)(O)CNC(=O)OCc1ccccc1)C(=O)NCC(=O)O
Ki: 189000 nM

CC(C)C[C@H](NP(=O)(O)CNC(=O)OCc1ccccc1)C(=O)NCCc1cccs1
Ki: 189 nM

CC(C)C[C@H](NP(=O)(O)CNC(=O)OCc1ccccc1)C(=O)N[C@H](C(=O)O)C(C)(C)C
Ki: 31 nM

CC(C)C[C@H](NP(=O)(O)CNC(=O)OCc1ccccc1)C(=O)N[C@@H](Cc1ccccc1)C(=O)O
Ki: 54 nM

CC(C)CNC(=O)[C@H](CC(C)C)NP(=O)(O)CNC(=O)OCc1ccccc1
Ki: 37 nM

CCC[C@H](NP(=O)(O)CNC(=O)OCc1ccccc1)C(=O)N[C@@H](CC(C)C)C(=O)O
Ki: 29 nM

CC(C)C[C@H](NC(=O)[C@H](CC(C)C)NP(=O)(O)CNC(=O)OCc1ccccc1)C(=O)O
Ki: 10 nM

CCCNC(=O)[C@H](C)NP(=O)(O)CNC(=O)OCc1ccccc1
Ki: 12400 nM

C[C@H](NP(=O)(O)CNC(=O)OCc1ccccc1)C(=O)N[C@@H](Cc1ccccc1)C(=O)O
Ki: 31100 nM

CC(C)C[C@H](NP(=O)(O)CNC(=O)OCc1ccccc1)C(=O)N[C@@H](CC(C)(C)C)C(=O)O
Ki: 40 nM

CCNC(=O)[C@H](C)NP(=O)(O)CNC(=O)OCc1ccccc1
Ki: 56200 nM

CC[C@H](NC(=O)[C@H](CC(C)C)NP(=O)(O)CNC(=O)OCc1ccccc1)C(=O)O
Ki: 4.9 nM

CCCNC(=O)[C@H](CC(C)C)NP(=O)(O)CNC(=O)OCc1ccccc1
Ki: 60 nM

CC(C)C[C@H](NP(=O)(O)CNC(=O)OCc1ccccc1)C(=O)NCCc1ccccc1
Ki: 296 nM

CC(C)C[C@H](NP(=O)(O)CNC(=O)OCc1ccccc1)C(=O)N[C@@H](Cc1cccs1)C(=O)O
Ki: 24 nM
